How the values were obtained:
[1] = biological target: Somatostatin receptor type 1 (Homo sapiens, UniProt P30872); test: The compound was tested for binding affinity against human Somatostatin receptor type 1
Summary of the method: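 Membranes from CHO-K1 cells transfected with the cloned human receptor. Terminated by filtration on PEI-soaked GF/C filters. Nonspecific binding defined with 1.0 μM SRIF. Mean ± SEM; single values are from one experiment.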

[2] = biological target: Somatostatin receptor type 3 (Homo sapiens, UniProt P32745); test: The compound was tested for binding affinity against human Somatostatin receptor type 3
Sequence of Somatostatin receptor type 3 (P32745 whole entry): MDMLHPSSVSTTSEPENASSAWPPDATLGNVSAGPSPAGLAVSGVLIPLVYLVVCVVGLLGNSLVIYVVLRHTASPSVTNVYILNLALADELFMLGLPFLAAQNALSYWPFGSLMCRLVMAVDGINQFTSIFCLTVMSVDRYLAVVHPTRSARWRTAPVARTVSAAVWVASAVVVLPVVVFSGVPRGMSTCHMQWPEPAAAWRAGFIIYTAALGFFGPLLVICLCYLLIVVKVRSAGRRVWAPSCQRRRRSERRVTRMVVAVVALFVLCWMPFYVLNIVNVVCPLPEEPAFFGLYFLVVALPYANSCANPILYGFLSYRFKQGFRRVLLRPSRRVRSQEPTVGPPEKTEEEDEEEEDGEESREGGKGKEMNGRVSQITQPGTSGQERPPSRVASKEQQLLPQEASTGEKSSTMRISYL
Summary of the method: (§1)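 CHO-K1 cells stably transfected (calcium phosphate) with cloned human sst3 or sst4. Membranes made in ice-cold 50 mM Tris-HCl, resuspended in 10 mM Tris-HCl, then incubated 30 min at 37 °C with 0.05 nM [125I]Tyr11-SRIF in HEPES pH 7.4 with BSA, MgCl2 and protease inhibitors. Filtered on GF/C; nonspecific binding with 1.0 µM SRIF. Mean ± SEM, or one experiment.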

[3] = biological target: Somatostatin receptor type 4 (Homo sapiens, UniProt P31391); test: The compound was tested for binding affinity against human Somatostatin receptor type 4; summary of the method: as §1
Sequence of Somatostatin receptor type 4 (P31391 whole entry): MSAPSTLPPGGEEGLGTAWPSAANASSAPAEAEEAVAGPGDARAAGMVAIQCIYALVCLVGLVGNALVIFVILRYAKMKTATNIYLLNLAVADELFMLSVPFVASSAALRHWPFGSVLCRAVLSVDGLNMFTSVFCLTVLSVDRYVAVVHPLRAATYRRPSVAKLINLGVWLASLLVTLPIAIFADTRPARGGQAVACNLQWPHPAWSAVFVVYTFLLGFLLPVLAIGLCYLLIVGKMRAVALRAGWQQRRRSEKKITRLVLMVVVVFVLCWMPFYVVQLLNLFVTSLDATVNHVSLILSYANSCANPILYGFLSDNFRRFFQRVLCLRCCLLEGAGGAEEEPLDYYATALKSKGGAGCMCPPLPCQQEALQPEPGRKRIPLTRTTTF

[4] = biological target: Somatostatin receptor type 2 (Homo sapiens, UniProt P30874); test: The compound was tested for binding affinity against human Somatostatin receptor type 2
Sequence of Somatostatin receptor type 2 (P30874 whole entry): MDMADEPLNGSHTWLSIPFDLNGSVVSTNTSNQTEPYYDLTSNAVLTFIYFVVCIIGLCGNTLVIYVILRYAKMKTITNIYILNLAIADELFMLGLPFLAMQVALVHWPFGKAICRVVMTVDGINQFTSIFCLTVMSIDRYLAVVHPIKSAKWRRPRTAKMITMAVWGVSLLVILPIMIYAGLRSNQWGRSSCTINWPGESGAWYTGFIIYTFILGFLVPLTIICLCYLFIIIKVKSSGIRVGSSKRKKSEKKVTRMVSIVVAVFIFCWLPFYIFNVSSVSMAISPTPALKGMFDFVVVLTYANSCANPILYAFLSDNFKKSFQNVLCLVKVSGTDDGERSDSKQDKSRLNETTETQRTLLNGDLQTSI
Summary of the method: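 Membranes from CHO-K1 cells transfected with the cloned human sst2. Incubated 30 min at 37 °C with 0.05 nM [125I]MK-678 in HEPES pH 7.4 with BSA, MgCl2, Trasylol, bacitracin and PMSF. Filtration on PEI-soaked GF/C filters. Nonspecific binding defined with 1.0 μM SRIF. Mean ± SEM; single values are from one experiment.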

[5] = biological target: Somatostatin receptor; test: Antagonism of in vitro SRIF inhibition of GH release in rat in vitro pituitary cell assay; format: functional, cell-based; conditions: pituitary gland cell
Summary of the method: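 Dispersed adult male rat anterior pituitary cells (trypsin/DNase), about 200 000 cells/well, cultured 4–5 days at 37 °C. GH measured by double-antibody RIA. IC50 versus SRIF, mean ± SEM of n dose–response curves.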

Sequence of Somatostatin receptor type 1 (P30872 whole entry): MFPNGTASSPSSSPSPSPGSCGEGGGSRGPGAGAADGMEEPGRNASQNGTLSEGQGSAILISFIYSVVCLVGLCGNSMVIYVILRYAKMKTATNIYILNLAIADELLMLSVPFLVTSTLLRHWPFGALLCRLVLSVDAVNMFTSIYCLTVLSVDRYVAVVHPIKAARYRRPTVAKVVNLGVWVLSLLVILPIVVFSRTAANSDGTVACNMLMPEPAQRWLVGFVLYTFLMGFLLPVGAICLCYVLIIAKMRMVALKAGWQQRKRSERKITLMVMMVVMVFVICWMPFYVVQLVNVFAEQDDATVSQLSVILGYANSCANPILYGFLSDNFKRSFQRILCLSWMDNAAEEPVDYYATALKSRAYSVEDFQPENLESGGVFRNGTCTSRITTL

| Ki [1] | Ki [2] | Ki [3] | Ki [4] | IC50 [5] | Structure (SMILES) |
| --- | --- | --- | --- | --- | --- |
|  |  |  |  | 0.137 µM | CC(C)[C@H]1NC(=O)[C@H](CCCCN)NC(=O)[C@@H](Cc2c[nH]c3ccccc23)NC(=O)[C@H](Cc2c[nH]cn2)NC(=O)C(NC(=O)[C@@H](N)Cc2cccc(F)c2)CSSCC(C(=O)N[C@@H](Cc2cccc(F)c2)C(N)=O)NC1=O (stereo in doubt) |
|  |  |  |  | 0.125 µM | CC(C)(C)C[C@@H]1NC(=O)[C@H](CCCCN)NC(=O)[C@@H](Cc2c[nH]c3ccccc23)NC(=O)[C@H](Cc2cccnc2)NC(=O)C(NC(=O)[C@@H](N)Cc2ccc(Cl)cc2)CSSCC(C(=O)N[C@@H](Cc2ccc3ccccc3c2)C(N)=O)NC1=O (stereo in doubt) |

The next lines start with the compound.

| Structure (SMILES) | Ki [1] | Ki [2] | Ki [3] | Ki [4] | IC50 [5] |
| --- | --- | --- | --- | --- | --- |
| C[C@@H](O)[C@@H]1NC(=O)[C@H](CCCCN)NC(=O)[C@@H](Cc2c[nH]c3ccccc23)NC(=O)[C@H](Cc2ccc(O)cc2)NC(=O)[C@H](NC(=O)[C@@H](N)Cc2ccc(Cl)cc2)CSSC[C@@H](C(=O)N[C@@H](Cc2ccc3ccccc3c2)C(N)=O)NC1=O | > 1 µM | 0.093 µM | > 1 µM | 0.026 µM | 0.0011 µM |
| C[C@@H](O)[C@@H]1NC(=O)[C@H](CCCCN)NC(=O)[C@@H](Cc2c[nH]c3ccccc23)NC(=O)[C@H](Cc2ccccn2)NC(=O)C(NC(=O)[C@@H](N)Cc2ccc(Cl)cc2)CSSCC(C(=O)N[C@@H](Cc2ccc3ccccc3c2)C(N)=O)NC1=O (stereo in doubt) |  |  |  |  | 0.135 µM |
| CC(C)[C@H]1NC(=O)[C@H](CCCCN)NC(=O)[C@@H](Cc2c[nH]c3ccccc23)NC(=O)[C@H](Cc2c[nH]cn2)NC(=O)C(NC(=O)[C@@H](N)Cc2ccc(F)cc2)CSSCC(C(=O)N[C@@H](Cc2ccc(F)cc2)C(N)=O)NC1=O (stereo in doubt) |  |  |  |  | 0.105 µM |
